Assay results published in ChEMBL document CHEMBL1143019, “Hybrid molecules of estrone: new compounds with potential antibacterial, antifungal, and antiproliferative activities” (2007).
≈ marks a conversion by molar mass, not a printed value.

Legend:
Candida albicans [1] = experiment: Antifungal activity against Candida albicans ATCC 44859 after 24 hrs; assay type: functional; settings: ATCC 44859, 24 h
In short: (§1)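 Modified NCCLS M27-A broth microdilution with clinical isolates subcultured on Sabouraud dextrose agar. Suspensions diluted 1:50 in RPMI 1640 to give a final inoculum of 0.5–2.5×10³ CFU/mL for yeasts or 0.5–5×10⁴ CFU/mL for molds. The RPMI had L-glutamine, no bicarbonate, and 0.165 M MOPS to pH 7.0. Twofold dilutions from 250 to 0.49. Plates held at 35 °C, humid, without agitation. MIC is the lowest concentration giving ≥80% inhibition versus drug-free control, read at 24 and 48 h.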

Mycobacterium kansasii [2] = experiment: Antimicrobial activity against Mycobacterium kansasii My 235/80 after 14 days; assay type: functional; settings: 336 h
In short: (§2)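 Run in Šula semisynthetic liquid medium containing bovine serum. Compounds added as DMSO solutions at final concentrations of […]. Each strain was also inoculated onto Löwenstein–Jensen medium to control inoculum sterility and growth.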

[3] = tested on: Mycobacterium tuberculosis; experiment: Antimicrobial activity against Mycobacterium tuberculosis My 331/88 after 21 days; assay type: functional; settings: 504 h
Nakaseomyces glabratus [4] = experiment: Antifungal activity against Candida glabrata 20/I after 24 hrs; assay type: functional; in short: as §1
L929 = experiment: Antiproliferative activity against mouse L929 cells after 72 hrs; assay type: functional; settings: L929, 72 h
In short: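 About 10,000 adherent cells per well in RPMI 1640 with 10% heat-inactivated FBS and penicillin/streptomycin, without HEPES. Exposed to 10 concentrations for 72 h at 37 °C in humidified 5% CO₂. Monolayers fixed with glutaraldehyde, stained 15 min with 0.05% methylene blue, and eluted with 0.33 N HCl; OD read at 630 nm. GI50 derived from dose–response curves relative to control.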

Candida tropicalis [5] = experiment: Antifungal activity against Candida tropicalis 156 after 24 hrs; assay type: functional; in short: as §1
Aspergillus fumigatus [6] = experiment: Antifungal activity against Aspergillus fumigatus 231 after 24 hrs; assay type: functional; in short: as §1
Pichia kudriavzevii [7] = experiment: Antifungal activity against Candida krusei E28 after 48 hrs; assay type: functional; in short: as §1
Candida albicans [8] = experiment: Antifungal activity against Candida albicans ATCC 44859 after 48 hrs; assay type: functional; settings: ATCC 44859, 48 h; in short: as §1
Mycobacterium kansasii [9] = experiment: Antimicrobial activity against Mycobacterium kansasii My 6509/96 after 21 days; assay type: functional; settings: 504 h; in short: as §2
Mycobacterium kansasii [10] = experiment: Antimicrobial activity against Mycobacterium kansasii My 235/80 after 21 days; assay type: functional; settings: 504 h; in short: as §2
HeLa = experiment: Cytotoxicity against human HeLa cells after 72 hrs; assay type: functional; settings: for CC50: Homo sapiens, HeLa, 72 h
In short: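 About 10,000 cells per well in RPMI 1640 were preincubated 48 h without compound. The 10 test concentrations were then applied onto the monolayers and incubated 72 h at 37 °C in humidified 5% CO₂. Monolayers fixed with glutaraldehyde, stained with 0.05% methylene blue, and eluted with 0.33 N HCl; optical density measured at 630 nm.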

Trichophyton benhamiae [11] = experiment: Antifungal activity against Trichophyton mentagrophytes 445 after 120 hrs; assay type: functional, Arthroderma benhamiae
In short: (§3)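 Same modified M27-A microdilution with the mold inoculum of 0.5–5×10⁴ CFU/mL. Medium was RPMI 1640 with L-glutamine, no bicarbonate, and 0.165 M MOPS at pH 7.0. Twofold dilutions from 250 to 0.49. Incubated at 35 °C in a humid atmosphere.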

Nakaseomyces glabratus [12] = experiment: Antifungal activity against Candida glabrata 20/I after 48 hrs; assay type: functional; in short: as §1
K562 = experiment: Antiproliferative activity against human K562 cells after 72 hrs; assay type: functional; settings: K562, 72 h
In short: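 About 10,000 suspension cells per well in RPMI 1640 with 10% heat-inactivated FBS and penicillin/streptomycin, without HEPES. Exposed to 10 concentrations for 72 h at 37 °C in humidified 5% CO₂. Wells diluted 1:50 in CASYTON and counted electronically, each result the mean of three successive counts. GI50 is where the concentration–response curve crosses 50% of control cell count.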

Trichosporon beigelii [13] = experiment: Antifungal activity against Trichosporon beigelii 1188 after 24 hrs; assay type: functional; in short: as §1
Candida tropicalis [14] = experiment: Antifungal activity against Candida tropicalis 156 after 48 hrs; assay type: functional; in short: as §1
Lichtheimia corymbifera [15] = experiment: Antifungal activity against Absidia corymbifera 272 after 48 hrs; assay type: functional; in short: as §1
Trichosporon beigelii [16] = experiment: Antifungal activity against Trichosporon beigelii 1188 after 48 hrs; assay type: functional; in short: as §1
Lichtheimia corymbifera [17] = experiment: Antifungal activity against Absidia corymbifera 272 after 24 hrs; assay type: functional; in short: as §1
Pichia kudriavzevii [18] = experiment: Antifungal activity against Candida krusei E28 after 24 hrs; assay type: functional; in short: as §1
Trichophyton benhamiae [19] = experiment: Antifungal activity against Trichophyton mentagrophytes 445 after 72 hrs; assay type: functional, Arthroderma benhamiae; in short: as §3
Aspergillus fumigatus [20] = experiment: Antifungal activity against Aspergillus fumigatus 231 after 48 hrs; assay type: functional; in short: as §1
Mycobacterium kansasii [21] = experiment: Antimicrobial activity against Mycobacterium kansasii My 6509/96 after 7 days; assay type: functional; settings: 168 h; in short: as §2
[22] = tested on: Mycobacterium tuberculosis; experiment: Antimicrobial activity against Mycobacterium tuberculosis My 331/88 after 14 days; assay type: functional; settings: 336 h
Mycobacterium kansasii [23] = experiment: Antimicrobial activity against Mycobacterium kansasii My 6509/96 after 14 days; assay type: functional; settings: 336 h; in short: as §2
Mycobacterium avium [24] = experiment: Antimicrobial activity against Mycobacterium avium My 330/88 after 14 days; assay type: functional; settings: 336 h
Mycobacterium kansasii [25] = experiment: Antimicrobial activity against Mycobacterium kansasii My 235/80 after 7 days; assay type: functional; settings: 168 h; in short: as §2
Mycobacterium avium [26] = experiment: Antimicrobial activity against Mycobacterium avium My 330/88 after 21 days; assay type: functional; settings: 504 h

| SMILES | MIC (Candida albicans [1]) | MIC (Mycobacterium kansasii [2]) | MIC [3] | MIC (Nakaseomyces glabratus [4]) | GI50 (L929) | MIC (Candida tropicalis [5]) | MIC (Aspergillus fumigatus [6]) | MIC (Pichia kudriavzevii [7]) | MIC (Candida albicans [8]) | MIC (Mycobacterium kansasii [9]) | MIC (Mycobacterium kansasii [10]) | CC10 (HeLa) | MIC (Nakaseomyces glabratus [12]) | MIC (Trichosporon beigelii [13]) | MIC (Candida tropicalis [14]) | MIC (Lichtheimia corymbifera [15]) | MIC (Trichosporon beigelii [16]) | MIC (Lichtheimia corymbifera [17]) | MIC (Pichia kudriavzevii [18]) | MIC (Aspergillus fumigatus [20]) | further results |
| --- | --- | --- | --- | --- | --- | --- | --- | --- | --- | --- | --- | --- | --- | --- | --- | --- | --- | --- | --- | --- | --- |
| C[C@]12CC[C@@H]3c4ccc(OCCCCCCCSc5nnnn5-c5ccc(Cl)c(Cl)c5)cc4CC[C@H]3[C@@H]1CCC2=O | > 250 µM | > 500 µM | > 500 µM | > 250 µM | > 50 mg/L | > 250 µM | 250 µM (≈ 153 µg/mL) | > 250 µM | > 250 µM | > 500 µM | > 500 µM | 50 mg/L (≈ 81.5 µM) | > 250 µM | > 250 µM | > 250 µM | > 250 µM | > 250 µM | > 250 µM | > 250 µM | > 250 µM | CC50 (HeLa): > 50 mg/L; MIC (Trichophyton benhamiae [11]): > 250 µM; GI50 (K562): > 50 mg/L; MIC (Trichophyton benhamiae [19]): > 250 µM |
| Clc1ccc(-n2nnnc2SCc2ccccc2)cc1 | > 250 µM | 32 µM (≈ 9.69 µg/mL) | – | > 250 µM | 16.7 mg/L (≈ 55.2 µM) | > 250 µM | 62.5 µM (≈ 18.9 µg/mL) | > 250 µM | > 250 µM | – | – | 5 mg/L (≈ 16.5 µM) | > 250 µM | > 250 µM | > 250 µM | > 250 µM | > 250 µM | > 250 µM | > 250 µM | 62.5 µM (≈ 18.9 µg/mL) | MIC (Mycobacterium kansasii [21]): 16 µM (≈ 4.84 µg/mL); MIC [22]: 16 µM (≈ 4.84 µg/mL); CC50 (HeLa): 50 mg/L (≈ 165 µM); MIC (Trichophyton benhamiae [11]): 62.5 µM (≈ 18.9 µg/mL); GI50 (K562): > 50 mg/L; MIC (Mycobacterium kansasii [23]): 16 µM (≈ 4.84 µg/mL); MIC (Mycobacterium avium [24]): 62.5 µM (≈ 18.9 µg/mL); MIC (Trichophyton benhamiae [19]): 31.3 µM (≈ 9.48 µg/mL); MIC (Mycobacterium kansasii [25]): 16 µM (≈ 4.84 µg/mL) |
| Cc1ccc(-n2nnnc2S)cc1 | – | > 500 µM | > 500 µM | – | > 50 mg/L | – | – | – | – | > 500 µM | > 500 µM | 33 mg/L (≈ 172 µM) | – | – | – | – | – | – | – | – | MIC (Mycobacterium kansasii [21]): 500 µM (≈ 96.1 µg/mL); MIC [22]: 500 µM (≈ 96.1 µg/mL); CC50 (HeLa): > 50 mg/L; MIC (Mycobacterium avium [26]): > 500 µM; GI50 (K562): 42.8 mg/L (≈ 223 µM); MIC (Mycobacterium kansasii [23]): 500 µM (≈ 96.1 µg/mL); MIC (Mycobacterium avium [24]): 500 µM (≈ 96.1 µg/mL); MIC (Mycobacterium kansasii [25]): 500 µM (≈ 96.1 µg/mL) |
| Cc1ccc(-n2nnnc2SCc2ccccc2)cc1 | > 250 µM | 32 µM (≈ 9.04 µg/mL) | 125 µM (≈ 35.3 µg/mL) | > 250 µM | 12.5 mg/L (≈ 44.3 µM) | > 250 µM | 62.5 µM (≈ 17.6 µg/mL) | > 250 µM | > 250 µM | 250 µM (≈ 70.6 µg/mL) | 250 µM (≈ 70.6 µg/mL) | 4 mg/L (≈ 14.2 µM) | > 250 µM | > 250 µM | > 250 µM | > 250 µM | > 250 µM | > 250 µM | > 250 µM | 250 µM (≈ 70.6 µg/mL) | MIC (Mycobacterium kansasii [21]): 16 µM (≈ 4.52 µg/mL); MIC [22]: 32 µM (≈ 9.04 µg/mL); CC50 (HeLa): 19.7 mg/L (≈ 69.8 µM); MIC (Trichophyton benhamiae [11]): 62.5 µM (≈ 17.6 µg/mL); GI50 (K562): 24.3 mg/L (≈ 86.1 µM); MIC (Mycobacterium kansasii [23]): 32 µM (≈ 9.04 µg/mL); MIC (Mycobacterium avium [24]): 62.5 µM (≈ 17.6 µg/mL); MIC (Trichophyton benhamiae [19]): 31.3 µM (≈ 8.84 µg/mL); MIC (Mycobacterium kansasii [25]): 16 µM (≈ 4.52 µg/mL) |
| C[C@@H]1[C@H](O)[C@@H](C)/C=C/C=C/C=C/C=C/C=C/C=C/C=C/[C@H](O[C@@H]2O[C@H](C)[C@@H](O)[C@H](N)[C@@H]2O)C[C@@H]2O[C@](O)(C[C@@H](O)C[C@@H](O)[C@H](O)CC[C@@H](O)C[C@@H](O)CC(=O)O[C@H]1C)C[C@H](O)[C@H]2C(=O)O [AMPHOTERICIN B] | 0.02 µM (≈ 0.0185 µg/mL) | – | – | 0.04 µM (≈ 0.037 µg/mL) | – | 0.07 µM (≈ 0.0647 µg/mL) | 0.27 µM (≈ 0.25 µg/mL) | 0.14 µM (≈ 0.129 µg/mL) | 0.07 µM (≈ 0.0647 µg/mL) | – | – | – | 0.14 µM (≈ 0.129 µg/mL) | 1.08 µM (≈ 0.998 µg/mL) | 0.07 µM (≈ 0.0647 µg/mL) | 2.16 µM (≈ 2 µg/mL) | 2.16 µM (≈ 2 µg/mL) | 1.08 µM (≈ 0.998 µg/mL) | 0.14 µM (≈ 0.129 µg/mL) | 0.27 µM (≈ 0.25 µg/mL) | – |
| OC(Cn1cncn1)(Cn1cncn1)c1ccc(F)cc1F [FLUCONAZOLE] | 0.8 µM (≈ 0.245 µg/mL) | – | – | 13.1 µM (≈ 4.01 µg/mL) | – | 1.6 µM (≈ 0.49 µg/mL) | > 250 µM | 104 µM (≈ 32 µg/mL) | 1.6 µM (≈ 0.49 µg/mL) | – | – | – | 52.2 µM (≈ 16 µg/mL) | 3.3 µM (≈ 1.01 µg/mL) | > 250 µM | > 250 µM | 6.5 µM (≈ 1.99 µg/mL) | > 250 µM | 52.2 µM (≈ 16 µg/mL) | > 250 µM | MIC (Trichophyton benhamiae [11]): 52.2 µM (≈ 16 µg/mL) |
| NNC(=O)c1ccncc1 [ISONIAZID] | – | > 250 µM | 1 µM (≈ 0.137 µg/mL) | – | – | – | – | – | – | 8 µM (≈ 1.1 µg/mL) | > 250 µM | – | – | – | – | – | – | – | – | – | MIC (Mycobacterium kansasii [21]): 4 µM (≈ 0.549 µg/mL); MIC [22]: 0.5 µM (≈ 0.0686 µg/mL); MIC (Mycobacterium avium [26]): > 250 µM; MIC (Mycobacterium kansasii [23]): 4 µM (≈ 0.549 µg/mL); MIC (Mycobacterium avium [24]): > 250 µM; MIC (Mycobacterium kansasii [25]): > 250 µM |
